Source: ChEMBL document CHEMBL4602735, “Discovery of (1H-Pyrazolo[3,4-c]pyridin-5-yl)sulfonamide Analogues as Hepatitis B Virus Capsid Assembly Modulators by Conformation Constraint” (J Med Chem, 2020)
In brackets after ≈: the same amount, converted by molar mass. Activity calls are given as the source filed them. No cut-off for these calls is given here.

Legend:
[1] = Half life in mouse plasma by HPLC analysis; format: ADME, cell-free
Summary of the method: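 Prodrug incubated in plasma at 37 °C, with percent remaining determined by HPLC to derive half-life.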

[2] = Stability in pH 7.4 buffer assessed as compound remaining level at 37 degC by HPLC analysis; format: physicochemical
Summary of the method: (§1)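 Prodrug incubated in buffer (0.1 M HCl, pH 5.8, 6.8 or 7.4) at 37 °C; percent of compound remaining determined by HPLC; remaining percentage reported after 3 h, stability meaning no hydrolysis after 2 h.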

[3] = Stability in pH 6.8 buffer assessed as compound remaining level at 37 degC by HPLC analysis; format: physicochemical; summary of the method: as §1
[4] = Stability in pH 5.8 buffer assessed as compound remaining level at 37 degC by HPLC analysis; format: physicochemical; summary of the method: as §1
Hepatitis B virus [5] = test: Antiviral activity against HBV infected in human HepAD38 cells assessed as reduction in viral DNA levels incubated for 6 days by PCR analysis; format: functional, organism-based; details: HePAD38, 144 h
[6] = Cytotoxicity in human HepAD38 cells assessed as induction of cell killing; format: cell-based
[7] = Intrinsic clearance in human liver microsomes; format: ADME, Microsome; details: read-out: CLH
[8] = Intrinsic clearance in mouse liver microsomes; format: ADME, Microsome; details: read-out: CLH
Hepatitis B virus [9] = test: Induction of capsid assembly of recombinant HBV core protein 149 (1 to 149 residues) at 10 uM incubated overnight by electron microscopy
Summary of the method: (§2)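 Core protein N-terminal domain Cp149 (aa 1-149, 5 μM) incubated with compound (10 μM) or DMSO overnight at 37 °C in 150 mM NaCl, 50 mM HEPES, pH 7.4. Assembly is read by EM and by size-exclusion chromatography. In SEC, capsids elute early (about 1.08 mL) and dimers late (about 1.97 mL). Peak AUCs and the capsid/dimer AUC ratio are calculated.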

Hepatitis B virus [10] = test: Induction of capsid assembly of recombinant HBV core protein 149 (1 to 149 residues) at 10 uM incubated overnight by SEC analysis; summary of the method: as §2
Hepatitis B virus [11] = test: Induction of capsid assembly of recombinant HBV core protein 149 (1 to 149 residues) assessed as capsid peak AUC at 10 uM incubated overnight by UV detector based analysis (reference value: 0.96); summary of the method: as §2
Hepatitis B virus [12] = test: Induction of capsid assembly of recombinant HBV core protein 149 (1 to 149 residues) assessed as Cp dimer peak AUC at 10 uM incubated overnight by UV detector based analysis (reference value: 1.63); summary of the method: as §2
Hepatitis B virus [13] = test: Induction of capsid assembly of recombinant HBV core protein 149 (1 to 149 residues) assessed as capsid peak AUC/Cp dimer peak AUC at 10 uM incubated overnight by UV detector based analysis (reference value: 0.59); summary of the method: as §2
[14] = Solubility in water at 1 mg at 25 degC by HPLC analysis; format: physicochemical
Summary of the method: (§3)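 Solubility determined in water or 0.067 M phosphate buffer at pH 5.8, 6.8 and 7.4. Values are reported in mg/mL; ND means below the detection limit.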

Hepatitis B virus [15] = test: Antiviral activity against HBV infected in human HepG2.A64 cells containing reverse transcriptase L180M/T184L/M204V mutant assessed as reduction in viral replication incubated for 6 days by PCR analysis; format: functional, organism-based; details: HepG2.A64, 144 h
Summary of the method: (§4)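 Wild-type HBV replication measured in HepAD38 and HepG2.2.15 cells, lamivudine/entecavir-resistant HBV in HepG2.A64 cells (rtL180M+rtT184L+rtM204V) and multidrug-resistant HBV in HepG2.1403F cells (rtL180M+rtM204V+rtS202G+rtN236T). Read-out is reduction of HBV DNA. EC50 is reported as mean ± SD.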

Hepatitis B virus [16] = test: Antiviral activity against multidrug-resistant HBV infected in human HepG2.1403F cells assessed as reduction in viral replication incubated for 6 days by PCR analysis; format: functional, organism-based; details: 144 h; summary of the method: as §4
[17] = Cytotoxicity in human HepG2 cells assessed as induction of cell killing; format: cell-based
Hepatitis B virus [18] = test: Antiviral activity against HBV genotype D in hydrodynamic injection-based C57BL/6 mouse model of HBV infection assessed as inhibition of HBV replication at 50 mg/kg, po dosed once daily for 7 days by real-time PCR analysis; format: functional, organism-based
Hepatitis B virus [19] = test: Antiviral activity against HBV genotype D in hydrodynamic injection-based C57BL/6 mouse model of HBV infection assessed as inhibition of serum HBV DNA level at 50 mg/kg, po dosed twice daily for 7 days by real-time PCR analysis; format: functional, organism-based
Hepatitis B virus [20] = test: Antiviral activity against HBV genotype D in hydrodynamic injection-based C57BL/6 mouse model of HBV infection assessed as inhibition of liver HBV DNA level at 50 mg/kg, po dosed twice daily for 7 days by real-time PCR analysis; format: functional, organism-based
Hepatitis B virus [21] = test: Antiviral activity against HBV genotype D in hydrodynamic injection-based C57BL/6 mouse model of HBV infection assessed as inhibition of serum HBV DNA level at 100 mg/kg, po dosed twice daily for 7 days by real-time PCR analysis; format: functional, organism-based
Hepatitis B virus [22] = test: Antiviral activity against HBV genotype D in hydrodynamic injection-based C57BL/6 mouse model of HBV infection assessed as inhibition of liver HBV DNA level at 100 mg/kg, po dosed twice daily for 7 days by real-time PCR analysis; format: functional, organism-based
Hepatitis B virus [23] = test: Antiviral activity against HBV genotype D in hydrodynamic injection-based C57BL/6 mouse model of HBV infection assessed as inhibition of serum HBV DNA level at 200 mg/kg, po dosed twice daily for 7 days by real-time PCR analysis; format: functional, organism-based
Hepatitis B virus [24] = test: Antiviral activity against HBV genotype D in hydrodynamic injection-based C57BL/6 mouse model of HBV infection assessed as inhibition of liver HBV DNA level at 200 mg/kg, po dosed twice daily for 7 days by real-time PCR analysis; format: functional, organism-based
[25] = Solubility in pH 6.8 phosphate buffer at 1 mg at 25 degC by HPLC analysis; format: physicochemical; summary of the method: as §3
[26] = Selectivity index, ratio of CC50 for cytotoxicity in human HepAD38 cells assessed as induction of cell killing to EC50 for antiviral activity against HBV infected in human HepAD38 cells assessed as reduction in viral DNA levels incubated for 6 days by PCR analysis; format: toxicity, cell-based; details: read-out: Ratio CC50/EC50
Hepatitis B virus [27] = test: Inhibition of HBsAg secretion in HBV infected human HepG2.2.15 cells at 2 uM for 4 days by ELISA; format: functional, organism-based; details: HepG2 2.2.15
Summary of the method: (§5)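 HepAD38 or HepG2.2.15 cells were treated at 2 µM for 4 days, with medium replaced every 2 days. Intracellular and extracellular DNA and RNA were quantified by qPCR or qRT-PCR, and HBeAg and HBsAg by ELISA. Results were compared with DMSO vehicle as mean ± SD, using a two-tailed t-test.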

Hepatitis B virus [28] = test: Inhibition of HBsAg secretion in HBV infected human HepAD38 cells at 2 uM for 4 days by ELISA; format: functional, organism-based; summary of the method: as §5
Hepatitis B virus [29] = test: Antiviral activity against HBV infected in human HepAD38 cells assessed as inhibition of intracellular viral RNA accumulation at 2 uM for 4 days by qPCR or qRT-PCR relative to control; format: functional, organism-based; summary of the method: as §5
Hepatitis B virus [30] = test: Antiviral activity against HBV infected in human HepG2.2.15 cells assessed as inhibition of intracellular viral RNA accumulation at 2 uM for 4 days by qPCR or qRT-PCR relative to control; format: functional, organism-based; details: HepG2 2.2.15; summary of the method: as §5
Hepatitis B virus [31] = test: Antiviral activity against HBV infected in human HepAD38 cells assessed as inhibition of intracellular viral DNA accumulation at 2 uM for 4 days by qPCR or qRT-PCR relative to control; format: functional, organism-based; summary of the method: as §5
Hepatitis B virus [32] = test: Antiviral activity against HBV infected in human HepG2.2.15 cells assessed as inhibition of intracellular viral DNA accumulation at 2 uM for 4 days by qPCR or qRT-PCR relative to control; format: functional, organism-based; details: HepG2 2.2.15; summary of the method: as §5
Hepatitis B virus [33] = test: Antiviral activity against HBV infected in human HepG2.2.15 cells assessed as reduction in viral DNA levels incubated for 6 days by PCR analysis; format: functional, organism-based; details: HepG2 2.2.15, 144 h
[34] = Solubility in pH 5.8 phosphate buffer at 1 mg at 25 degC by HPLC analysis; format: physicochemical; summary of the method: as §3
[35] = Solubility in pH 7.4 phosphate buffer at 1 mg at 25 degC by HPLC analysis; format: physicochemical; summary of the method: as §3

Compound Cc1cc(Nc2nn(C3CC3)c3cnc(S(=O)(=O)N4CCC(OC(=O)CN)CC4)cc23)ccc1F.O=C(O)C(F)(F)F has a half-life [1] of 1.29 h, a Stability [2] of 74.2% and a Stability [3] of 67.6%. The Stability [4] was 88.3%.
Cc1cc(Nc2nn(C3CC3)c3ccc(S(=O)(=O)N4CCOCC4)cc23)ccc1F gave an EC50 (Hepatitis B virus [5]) of 57 nM, a CC50 [6] greater than 100000 nM and a microsomal CLint [7] of 41 µL/min/mg. For the same compound, the microsomal CLint [8] was 26.9 µL/min/mg.
For O=S(=O)(c1ccc2c(c1)c(Nc1cc(F)c(F)c(F)c1)nn2C1CC1)N1CCC(O)CC1, the EC50 (Hepatitis B virus [5]) was 270 nM, the CC50 [6] was 100000 nM and the Activity (Hepatitis B virus [9]) was “Active”. For the same compound, the Activity (Hepatitis B virus [10]) was “Active”, the AUC (Hepatitis B virus [11]) was 0.56 and the AUC (Hepatitis B virus [12]) was 0.39. The AUC (Hepatitis B virus [13]) was 1.43.
Work on Cc1cc(Nc2nn(C3CC3)c3cnc(S(=O)(=O)N4CCC(OC(=O)CN(C)C)CC4)cc23)ccc1F [listing 1 of 2 here] yielded a solubility [14] of 710 µg/mL (≈ 1340 µM).
For C[C@H](Cn1cnc2c(N)ncnc21)OCP(=O)(O)O [TENOFOVIR ANHYDROUS], the EC50 (Hepatitis B virus [5]) was 10 nM, the EC50 (Hepatitis B virus [15]) was 840 nM and the EC50 (Hepatitis B virus [16]) was 2520 nM. It also gave a CC50 [17] of 15000 nM.
In the case of Cc1cc(Nc2nn(C3CC3)c3cnc(S(=O)(=O)N4CCC(OC(=O)CN(C)C)CC4)cc23)ccc1F [listing 2 of 2 here], the Activity (Hepatitis B virus [18]) is reported as “inactive”, the Activity (Hepatitis B virus [19]) is reported as “Active” and the Activity (Hepatitis B virus [20]) is reported as “Active”. The Activity (Hepatitis B virus [21]) was “Active”, the Activity (Hepatitis B virus [22]) was “Active” and the Activity (Hepatitis B virus [23]) was “Active”. The Activity (Hepatitis B virus [24]) was “Active”.
With CC(=O)O.Cc1cc(Nc2nn(C3CC3)c3cnc(S(=O)(=O)N4CCC(OC(=O)CN(C)C)CC4)cc23)ccc1F the solubility [14] was 1110 µg/mL and the solubility ([25]; BLD = below limit of detection) was “Bld”.
With C=C1[C@H](CO)[C@@H](O)C[C@@H]1n1cnc2c(=O)[nH]c(N)nc21 the EC50 (Hepatitis B virus [5]) was 11 nM, the EC50 (Hepatitis B virus [15]) was greater than 10000 nM and the EC50 (Hepatitis B virus [16]) was greater than 10000 nM. For the same compound, the CC50 [17] was 42100 nM.
Work on O=S(=O)(c1cc2c(Nc3ccc(F)c(C(F)F)c3)nn(C3CC3)c2cn1)N1CCC(O)CC1 yielded an EC50 (Hepatitis B virus [5]) of 71 nM, a CC50 [6] greater than 100000 nM and a selectivity ratio at 144 h [26] greater than 1410. The microsomal CLint [8] was 6.9 µL/min/mg, the inhibition (Hepatitis B virus [27]) was “inactive” and the inhibition (Hepatitis B virus [28]) was “inactive”. For the same compound, the inhibition (Hepatitis B virus [29]) was “Active”, the inhibition (Hepatitis B virus [30]) was “Active” and the inhibition (Hepatitis B virus [31]) was “Active”. The inhibition (Hepatitis B virus [32]) was “Active”, the EC50 (Hepatitis B virus [15]) was 2.2 nM and the EC50 (Hepatitis B virus [16]) was 13 nM. It also gave an EC50 (Hepatitis B virus [33]) of 42 nM and a CC50 [17] greater than 100000 nM.
Work on CS(=O)(=O)O.CS(=O)(=O)O.Cc1cc(Nc2nn(C3CC3)c3cnc(S(=O)(=O)N4CCC(OC(=O)CN(C)C)CC4)cc23)ccc1F yielded a solubility [14] of 7900 µg/mL, a solubility [34] of 7080 µg/mL and a solubility ([25]; phosphate buffer, read-out: solubility) of 7690 µg/mL. For the same compound, the solubility [35] was 230 µg/mL.
In the case of Cc1cc(Nc2nn(C3CC3)c3cnc(S(=O)(=O)N4CCOCC4)cc23)ccc1F, the EC50 (Hepatitis B virus [5]) is reported as 42 nM, the CC50 [6] is reported as greater than 100000 nM and the microsomal CLint [7] is reported as 38 µL/min/mg. It also gave a microsomal CLint [8] of 53.5 µL/min/mg.
